Structures are written as SMILES. Calls of active or inactive are those of the source. The rule behind the calls is not given here.

As usually defined, the EC50 is the midpoint of the concentration-response curve. Usually half-life stands for the time in which the quantity being followed falls by half. By inhibition is commonly meant the drop in the measured response relative to a control, in per cent. What is called IC50 is the concentration needed to halve the response being measured. The term CC50 denotes the concentration giving 50% cytotoxicity. For orientation: bioavailability means dose-corrected exposure relative to a reference, in per cent.

For data set [1], the system named is Hepatitis C virus. In words: Antiviral activity against HCV genotype 1b NK/R2AN infected in human Huh7.5.1 cells assessed as reduction in virus replication in presence of 123 nM NS5B polymerase inhibitor sofosbuvir by luciferase reporter gene assay. As to conditions: Hepacivirus hominis; subtype 1b NK/R2AN; Huh-7. The data set is classed as functional, organism-based. On the technique in general: Reporter assays use an easily measured gene product as a stand-in for the process of interest.

Data set [2] concerns Hepatitis C virus. In words: Antiviral activity against HCV genotype 1b NK/R2AN infected in human Huh7.5.1 cells assessed as reduction in virus replication by luciferase reporter gene assay. To be noted: Hepatitis C virus, subtype 1b NK/R2AN, Huh-7. The data set is classed as functional, organism-based, Hepacivirus hominis, subtype 1b NK/R2AN, Huh-7.
Data set [3] relates to Salmonella typhimurium. In words: Genotoxicity in Salmonella typhimurium TA100 assessed as induction of revertant colonies at 200 ug/plate in presence of S9 mix by Ames test relative untreated control. As to conditions: salmonella enterica subsp. enterica serovar typhimurium. The data set is classed as toxicity, organism-based. Put shortly: (§1)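 Ames test, Maron's method, histidine-requiring S. typhimurium TA98 and TA100, with and without S-9 mix; 200 µg/plate, vehicle and positive controls. Revertant colonies counted in triplicate (mean ± SD, n = 3); factor = treated/vehicle-control colonies; positive if ≥2-fold over vehicle.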
On the technique in general: The Ames test uses bacterial strains that need an amino acid and regain growth without it when mutated back.

The test system of data set [4] is Salmonella typhimurium. In words: Genotoxicity in Salmonella typhimurium TA100 assessed as induction of revertant colonies at 200 ug/plate in absence of S9 mix by Ames test relative untreated control. Type of data set: toxicity, organism-based. To be noted: salmonella enterica subsp. enterica serovar typhimurium. Put shortly: as §1
Data set [5] has as its system Hepatitis C virus. In words: Antiviral activity against HCV genotype 2a JFH5a infected in human Huh7.5.1 cells transfected with JFH5a-Rluc-ad34 assessed as reduction in virus proliferation by luciferase reporter gene assay. The data set is classed as functional, cell-based, Hepacivirus hominis, Huh-7. As to conditions: Hepatitis C virus, genotype 2a JFH5a, Huh-7.
A short description of data set [6]: Half life in Sprague-Dawley rat at 10 mg/kg, po by LC/MS/MS method. Type of data set: ADME, organism-based. To be noted: in vivo. Put shortly:
(§2)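 Sprague-Dawley rats, 2 male and 1 female per compound per route, parallel design. Vehicle 5% DMSO, 10% solutol, 85% HPBCD; IV 5 mg/kg bolus via tail vein, oral 10 mg/kg. Blood into K2-EDTA tubes at several time points, centrifuged, plasma analysed by LC/MS/MS; non-compartmental analysis.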

The nature of data set [7]: Half life in Sprague-Dawley rat at 5 mg/kg, iv by LC/MS/MS method. Type of data set: ADME, organism-based. As to conditions: in vivo. Put shortly: as §2
A further data set deals with hERG (KCNH2) (Homo sapiens, UniProt Q12809). In words: Inhibition of human ERG at 10 uM by fluorescence polarization assay based ligand binding assay. Background: Fluorescence polarisation rises when a labelled molecule tumbles more slowly, as on binding a larger partner.
Sequence of hERG (KCNH2) (Q12809 whole entry): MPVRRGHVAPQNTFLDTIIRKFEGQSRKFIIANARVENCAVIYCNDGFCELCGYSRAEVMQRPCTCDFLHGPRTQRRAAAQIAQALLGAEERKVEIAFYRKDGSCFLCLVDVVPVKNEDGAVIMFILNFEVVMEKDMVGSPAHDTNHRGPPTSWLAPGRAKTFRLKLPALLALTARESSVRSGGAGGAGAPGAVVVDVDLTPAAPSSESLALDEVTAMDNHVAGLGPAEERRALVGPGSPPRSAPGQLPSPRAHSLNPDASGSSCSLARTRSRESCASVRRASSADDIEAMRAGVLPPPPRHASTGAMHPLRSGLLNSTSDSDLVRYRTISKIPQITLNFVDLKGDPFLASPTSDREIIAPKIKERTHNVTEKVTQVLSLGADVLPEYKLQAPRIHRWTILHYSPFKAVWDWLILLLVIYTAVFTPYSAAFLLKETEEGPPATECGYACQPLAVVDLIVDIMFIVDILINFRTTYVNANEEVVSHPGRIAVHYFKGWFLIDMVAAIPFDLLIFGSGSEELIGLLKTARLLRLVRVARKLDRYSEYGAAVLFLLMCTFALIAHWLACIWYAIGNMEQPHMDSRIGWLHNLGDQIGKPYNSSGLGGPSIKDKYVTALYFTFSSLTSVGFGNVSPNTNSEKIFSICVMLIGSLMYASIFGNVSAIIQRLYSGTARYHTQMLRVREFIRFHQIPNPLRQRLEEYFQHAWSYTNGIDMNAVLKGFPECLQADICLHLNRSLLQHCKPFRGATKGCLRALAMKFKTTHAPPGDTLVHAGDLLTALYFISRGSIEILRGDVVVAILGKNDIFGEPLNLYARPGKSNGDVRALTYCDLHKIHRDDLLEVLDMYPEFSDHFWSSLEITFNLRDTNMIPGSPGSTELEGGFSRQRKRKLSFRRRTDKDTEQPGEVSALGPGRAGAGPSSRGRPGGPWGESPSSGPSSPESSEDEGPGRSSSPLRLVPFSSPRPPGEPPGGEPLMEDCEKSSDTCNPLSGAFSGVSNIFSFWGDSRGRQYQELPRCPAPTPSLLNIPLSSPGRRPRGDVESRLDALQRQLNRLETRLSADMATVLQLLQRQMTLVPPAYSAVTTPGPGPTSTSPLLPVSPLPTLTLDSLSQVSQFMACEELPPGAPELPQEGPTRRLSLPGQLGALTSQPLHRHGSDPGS
For another data set, the target named is T1, Cytochrome P450 1A2 (Homo sapiens, UniProt P05177).
T1 sequence (P05177 whole entry): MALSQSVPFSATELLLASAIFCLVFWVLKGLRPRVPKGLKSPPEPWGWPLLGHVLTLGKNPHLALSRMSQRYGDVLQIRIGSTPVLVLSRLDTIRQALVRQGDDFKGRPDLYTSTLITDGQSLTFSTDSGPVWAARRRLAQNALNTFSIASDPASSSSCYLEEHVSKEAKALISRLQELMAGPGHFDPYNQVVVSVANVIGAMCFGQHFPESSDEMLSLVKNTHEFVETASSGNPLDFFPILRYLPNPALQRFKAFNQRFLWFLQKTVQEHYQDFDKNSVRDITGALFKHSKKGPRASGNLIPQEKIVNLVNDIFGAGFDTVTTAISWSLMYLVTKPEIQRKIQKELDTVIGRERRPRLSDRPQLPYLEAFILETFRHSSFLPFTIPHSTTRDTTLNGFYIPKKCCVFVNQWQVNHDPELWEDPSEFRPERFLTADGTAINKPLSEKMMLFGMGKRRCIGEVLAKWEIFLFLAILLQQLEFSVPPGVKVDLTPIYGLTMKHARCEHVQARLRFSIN
In words: Inhibition of human CYP1A2 by luminometry. The data set is classed as ADME. Put shortly:
(§3)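 Human CYP1A2, 2C9, 2C19, 2D6 and 3A4 inhibition by P450-Glo luminescent assay per kit protocol; compounds at 100, 50, 10, 5, 1, 0.1 and 0.01 µM; luminometer read-out.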

Data set [8] can be described thus: Cytotoxicity against CHOK1 cells by WST dye based CCK8 assay. The data set is classed as cell-based. As to conditions: Cricetulus griseus, CHO-K1. The method, boiled down:
(§4)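 CCK-8 survival assay: WST-8 tetrazolium reduced by cellular dehydrogenases to orange formazan, giving living-cell count; compounds tested up to 100 µM maximum.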

The next data set has as its target Cytochrome P450 2C9 (Homo sapiens, UniProt P11712). In words: Inhibition of human CYP2C9 by luminometry. Type of data set: ADME. Put shortly:
as §3

A short description of data set [9]: Cytotoxicity against mouse NIH/3T3 cells by WST dye based CCK8 assay. Type of data set: cell-based. To be noted: NIH3T3. The method, boiled down: as §4
Data set [10] deals with Hepatitis C virus. In words: Antiviral activity against HCV genotype 1b NK/R2AN infected in human Huh7.5.1 cells expressing NS5A L31V mutant assessed as reduction in virus replication at 100 pM to 1 uM by luciferase reporter gene assay. The data set is classed as functional, organism-based. To be noted: Hepacivirus hominis, subtype 1b NK/R2AN, Huh-7. Put shortly: (§5)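 Daclatasvir-resistant NS5A mutant RNAs were transcribed in vitro and electroporated into Huh7.5.1 cells grown in 12-well plates. At 4 h post-transfection, medium was replaced with DMEM containing serially diluted compounds. Cells were harvested 3 days later and Renilla luciferase activity was measured and normalized to mock-treated cells.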

The subject of the next data set is HFL1. In words: Cytotoxicity against human HFL1 cells by WST dye based CCK8 assay. The data set is classed as cell-based. Put shortly: as §4
The nature of data set [11]: Cytotoxicity against human Huh7.5.1 cells. Type of data set: cell-based, Huh-7.
Data set [12] in a line: Stability in human liver microsomes assessed as compound remaining at 1 uM after 0.5 hrs by LC-MS/MS method. Type of data set: ADME. As to conditions: read-out: Stability. Put shortly:
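Pooled human liver microsomal fraction with β-NADPH, compound at 1 µM, incubated over 30 min; remaining compound in supernatant quantified by LC-MS/MS.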

For the next data set, the target named is Cytochrome P450 2C19 (Homo sapiens, UniProt P33261). In words: Inhibition of human CYP2C19 by luminometry. The data set is classed as ADME. The method, boiled down:
as §3

The test system of another data set is Vero. In words: Cytotoxicity against African green monkey Vero cells by WST dye based CCK8 assay. The data set is classed as cell-based. To be noted: Chlorocebus sabaeus. The method, boiled down: as §4
The target in a further data set is Cytochrome P450 2D6 (Homo sapiens, UniProt P10635). In words: Inhibition of human CYP2D6 by luminometry. Type of data set: ADME. Put shortly: as §3
Sequence of Cytochrome P450 2D6 (P10635 whole entry): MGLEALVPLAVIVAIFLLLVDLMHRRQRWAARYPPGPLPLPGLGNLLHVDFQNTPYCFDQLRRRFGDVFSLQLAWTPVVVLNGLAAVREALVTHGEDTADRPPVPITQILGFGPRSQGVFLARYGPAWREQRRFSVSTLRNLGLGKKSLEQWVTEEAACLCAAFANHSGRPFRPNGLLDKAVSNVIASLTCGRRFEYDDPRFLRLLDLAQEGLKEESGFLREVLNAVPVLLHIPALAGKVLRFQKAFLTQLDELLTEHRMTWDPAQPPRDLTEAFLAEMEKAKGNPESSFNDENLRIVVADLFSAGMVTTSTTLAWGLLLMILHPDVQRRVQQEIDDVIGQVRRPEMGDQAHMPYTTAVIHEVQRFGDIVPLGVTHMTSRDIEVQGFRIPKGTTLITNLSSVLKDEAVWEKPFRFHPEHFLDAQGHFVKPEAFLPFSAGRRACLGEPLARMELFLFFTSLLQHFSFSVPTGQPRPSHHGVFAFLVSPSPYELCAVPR
The next data set concerns L929. In words: Cytotoxicity against mouse L929 cells by WST dye based CCK8 assay. The data set is classed as cell-based. The method, boiled down:
as §4

The test system of data set [13] is Hepatitis C virus. In words: Antiviral activity against HCV genotype 1b NK/R2AN infected in human Huh7.5.1 cells expressing NS5A Y93H mutant assessed as reduction in virus replication at 100 pM to 1 uM by luciferase reporter gene assay. Type of data set: functional, organism-based. To be noted: Hepacivirus hominis, subtype 1b NK/R2AN, Huh-7. The method, boiled down: as §5

In the next data set the target is Cytochrome P450 3A4 (Homo sapiens, UniProt P08684). In words: Inhibition of human CYP3A4 by luminometry. Type of data set: ADME. The method, boiled down: as §3
Sequence of Cytochrome P450 3A4 (P08684 whole entry): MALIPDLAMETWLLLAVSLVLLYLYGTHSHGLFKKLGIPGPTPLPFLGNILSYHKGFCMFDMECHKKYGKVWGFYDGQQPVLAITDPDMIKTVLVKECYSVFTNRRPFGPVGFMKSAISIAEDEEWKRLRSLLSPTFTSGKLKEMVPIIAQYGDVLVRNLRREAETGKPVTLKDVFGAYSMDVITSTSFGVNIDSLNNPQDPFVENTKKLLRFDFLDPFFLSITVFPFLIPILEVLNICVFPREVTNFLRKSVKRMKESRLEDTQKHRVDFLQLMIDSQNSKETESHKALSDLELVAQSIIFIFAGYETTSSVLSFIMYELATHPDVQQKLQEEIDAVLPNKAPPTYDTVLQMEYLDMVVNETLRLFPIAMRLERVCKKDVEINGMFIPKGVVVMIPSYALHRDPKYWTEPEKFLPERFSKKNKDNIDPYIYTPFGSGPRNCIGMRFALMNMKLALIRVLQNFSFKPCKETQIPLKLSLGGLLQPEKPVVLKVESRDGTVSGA
Data set [14] in a line: Oral bioavailability in Sprague-Dawley rat at 10 mg/kg by LC/MS/MS method. Type of data set: ADME, organism-based. As to conditions: in vivo. Put shortly:
as §2

The test system of data set [15] is Salmonella typhimurium. In words: Genotoxicity in Salmonella typhimurium TA98 assessed as induction of revertant colonies at 200 ug/plate in absence of S9 mix by Ames test relative untreated control. Type of data set: toxicity, organism-based. As to conditions: salmonella enterica subsp. enterica serovar typhimurium. Put shortly:
as §1

For data set [16], the system named is Salmonella typhimurium. In words: Genotoxicity in Salmonella typhimurium TA98 assessed as induction of revertant colonies at 200 ug/plate in presence of S9 mix by Ames test relative untreated control. Type of data set: toxicity, organism-based. As to conditions: salmonella enterica subsp. enterica serovar typhimurium. Put shortly: as §1
Data set [17] deals with Salmonella typhimurium. In words: Genotoxicity in Salmonella typhimurium TA98 assessed as induction of revertant colonies at 1 ug/plate in absence of S9 mix by Ames test relative untreated control. To be noted: salmonella enterica subsp. enterica serovar typhimurium. Type of data set: toxicity, organism-based.

Sequence of Cytochrome P450 2C9 (P11712 whole entry): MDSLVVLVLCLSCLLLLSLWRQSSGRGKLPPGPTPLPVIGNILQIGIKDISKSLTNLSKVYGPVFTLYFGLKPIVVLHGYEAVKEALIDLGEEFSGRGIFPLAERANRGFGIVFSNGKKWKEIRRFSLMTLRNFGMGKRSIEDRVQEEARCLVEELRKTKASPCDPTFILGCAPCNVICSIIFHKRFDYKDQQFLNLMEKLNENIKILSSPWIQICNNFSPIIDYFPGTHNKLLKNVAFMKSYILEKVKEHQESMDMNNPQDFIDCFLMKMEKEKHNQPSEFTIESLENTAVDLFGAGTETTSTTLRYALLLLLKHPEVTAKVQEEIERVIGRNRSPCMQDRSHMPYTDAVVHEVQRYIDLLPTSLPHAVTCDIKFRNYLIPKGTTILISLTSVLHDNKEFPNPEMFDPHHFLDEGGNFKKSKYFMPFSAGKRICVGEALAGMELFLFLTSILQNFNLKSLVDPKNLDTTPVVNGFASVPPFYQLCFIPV
Sequence of Cytochrome P450 2C19 (P33261 whole entry): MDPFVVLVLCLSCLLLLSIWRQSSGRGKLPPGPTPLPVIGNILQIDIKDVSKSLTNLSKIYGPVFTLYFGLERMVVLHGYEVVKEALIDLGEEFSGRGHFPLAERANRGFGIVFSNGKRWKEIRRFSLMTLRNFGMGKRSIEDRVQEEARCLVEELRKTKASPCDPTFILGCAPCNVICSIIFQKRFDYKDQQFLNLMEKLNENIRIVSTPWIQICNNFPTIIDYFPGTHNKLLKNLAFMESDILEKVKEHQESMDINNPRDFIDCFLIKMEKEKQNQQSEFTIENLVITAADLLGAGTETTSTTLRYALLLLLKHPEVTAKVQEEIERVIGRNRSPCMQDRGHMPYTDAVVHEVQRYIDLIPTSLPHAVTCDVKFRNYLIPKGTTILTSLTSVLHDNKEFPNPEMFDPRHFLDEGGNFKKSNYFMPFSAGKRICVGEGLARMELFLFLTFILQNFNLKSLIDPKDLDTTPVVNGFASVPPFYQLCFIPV

On to `COC(=O)N[C@@H](C(=O)N1CCC[C@H]1C(=O)Nc1ccc(-c2ccc(NC(=O)[C@@H]3CCCN3C(=O)[C@H](NC(=O)OC)c3ccccc3)cc2C(F)(F)F)c(C(F)(F)F)c1)c1ccccc1` (stereo in doubt; form 1), for which, in the data set with Hepatitis C virus [1], the result was Active.

As to `COC(=O)N[C@@H](C(=O)N1CCC[C@H]1C(=O)Nc1ccc2c(c1)C(F)(F)c1cc(NC(=O)[C@@H]3CCCN3C(=O)[C@H](NC(=O)OC)c3ccccc3)ccc1-2)c1ccccc1`, the EC50 with Hepatitis C virus [2] was 3 pM; in the data set with Hepatitis C virus [5] it was 0.059 nM; at Cytochrome P450 1A2, above 100 µM; at Cytochrome P450 2C9 it was 0.277 µM; at Cytochrome P450 2C19 it was 13.9 µM; at Cytochrome P450 2D6 it was above 100 µM. The response on Cytochrome P450 3A4 was half-maximal at 0.976 µM (EC50). The “fold change (FC)” value in the data set on Salmonella typhimurium [3] is on record as 0.9; in the data set with Salmonella typhimurium [4], 0.9; in the data set on Salmonella typhimurium [15], 1.3; in the data set on Salmonella typhimurium [16] it was 1.1. Besides, the half-life in [6] was 1.68 h; in data set [7], 0.9 h. On hERG (KCNH2), this compound returned an inhibition at 10 µM of 39.1%. The IC50 (in [8]; in data set [9]; in the data set on HFL1; with Vero; with L929) was above 100 µM throughout. Further, the inhibition result with Hepatitis C virus [10] and in the data set on Hepatitis C virus [13] was “Active” throughout. For the same compound, the half-maximal cytotoxic concentration (CC50) in [11] was above 25 µM. For the same compound, the remaining at 0.5 h, 1 µM in data set [12] turned out to be 92%. In [14], this compound yielded a bioavailability of 7.6%.

As to `COC(=O)N[C@H](C(=O)N1CCC[C@H]1c1ncc(-c2ccc(-c3ccc(-c4cnc([C@@H]5CCCN5C(=O)[C@@H](NC(=O)OC)C(C)C)[nH]4)cc3)cc2)[nH]1)C(C)C`, the inhibition result in the data set on Hepatitis C virus [10] and in the data set with Hepatitis C virus [13] was “Active” each time.

Regarding `O=[N+]([O-])c1ccc2c(c1)Cc1ccccc1-2` [2-NITROFLUORENE], in the data set on Salmonella typhimurium [17], the “fold change (FC)” value is recorded as 10.2.

Values taken from ChEMBL document CHEMBL3608246, “Novel benzidine and diaminofluorene prolinamide derivatives as potent hepatitis C virus NS5A inhibitors” (Eur J Med Chem, 2015).
